Data set [1] addresses T1, Tyrosine-protein phosphatase non-receptor type 5 (Homo sapiens) (UniProt P54829).
T1 sequence (whole entry): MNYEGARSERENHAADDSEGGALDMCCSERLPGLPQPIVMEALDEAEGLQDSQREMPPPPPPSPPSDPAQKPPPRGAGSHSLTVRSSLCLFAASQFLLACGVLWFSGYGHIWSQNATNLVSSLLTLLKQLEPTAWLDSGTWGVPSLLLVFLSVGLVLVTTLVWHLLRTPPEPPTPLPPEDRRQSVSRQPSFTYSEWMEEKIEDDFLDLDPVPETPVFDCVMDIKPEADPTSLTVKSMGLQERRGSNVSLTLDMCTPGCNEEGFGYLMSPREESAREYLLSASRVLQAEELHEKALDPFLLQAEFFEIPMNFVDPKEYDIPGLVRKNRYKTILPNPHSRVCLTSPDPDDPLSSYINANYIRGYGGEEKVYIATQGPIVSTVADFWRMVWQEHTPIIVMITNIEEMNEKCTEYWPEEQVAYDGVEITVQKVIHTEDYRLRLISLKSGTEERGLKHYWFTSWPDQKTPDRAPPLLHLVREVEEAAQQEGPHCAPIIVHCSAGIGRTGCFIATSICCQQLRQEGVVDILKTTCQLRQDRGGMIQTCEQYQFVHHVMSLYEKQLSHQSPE
As to the kind of experiment: Binding affinity to human 15N-labeled STEP PTP domain (281 to 563 residues) expressed in Escherichia coli OD2 assessed as induction of chemical perturbation at 500 uM by 1H,15N TROSY NMR spectral analysis. A digest of the protocol:
(§1)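 40 μM 15N-labelled STEP PTP domain in 20 mM Tris-d11, 100 mM NaCl, 1 mM TCEP, pH 7.4, 8% D2O, 1% DMSO-d6, 298 K. TROSY spectra used 192 transients and 64 indirect points. Binders were called by manual comparison with the protein-only reference spectrum.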

Data set [2] is filed under the species Homo sapiens. Kind of data set: Binding affinity to human STEP46 (197 to 565 residues) expressed in Escherichia coli BL21(DE3) at 250 uM by STD-NMR method. The method, boiled down:
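Saturation was 3 s Gaussian pulse train, on-resonance −0.2 ppm, off-resonance 60 ppm. A 30 ms spin-lock suppressed protein signal, and the difference spectrum was taken.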

For data set [3], the species on record is Homo sapiens. Kind of data set: Binding affinity to human STEP46 (197 to 565 residues) expressed in Escherichia coli BL21(DE3) at 500 uM by SYPRO Orange dye based DSF. The method, boiled down:
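Final mix was 5 μM STEP46, 25× SYPRO Orange, 500 μM fragment, 1% DMSO in 20 mM HEPES pH 7.5, 50 mM NaCl, 1 mM TCEP, in duplicate. Samples were heated 25→95 °C at 1 °C/min, read every 0.5 °C. Tm was taken from the first-derivative minimum. ΔTm ≥0.5 °C versus DMSO counted as a hit.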

For data set [4], the species on record is Homo sapiens. As to the kind of experiment: Binding affinity to human STEP46 (197 to 565 residues) expressed in Escherichia coli BL21(DE3) by MST method.
The target of data set [5] is Tyrosine-protein phosphatase non-receptor type 5 (Homo sapiens) (UniProt P54829). Kind of data set: Binding affinity to human 15N-labeled STEP PTP domain (281 to 563 residues) expressed in Escherichia coli OD2 assessed as induction of chemical perturbation at 2 mM by 1H,15N TROSY NMR spectral analysis. A digest of the protocol: as §1
Compound in data set [6]: N=C(N)Nc1cc(C2CCNCC2)cc(C(F)(F)F)c1
Kind of data set: Activation of human STEP PTP domain (281 to 563 residues) expressed in Escherichia coli BL21(DE3) assessed as Kcat at 500 uM using pFyn peptide substrate after 60 mins by RapidFire MS/MS assay (reference value: 0.024 +/- 0.002 /s).

Compound in data set [7]: N=C(N)Nc1cc(C2CCNCC2)cc(C(F)(F)F)c1
As to the kind of experiment: Activation of human STEP PTP domain (281 to 563 residues) expressed in Escherichia coli BL21(DE3) assessed as Km for substrate at 500 uM using pFyn peptide substrate after 60 mins by RapidFire MS/MS assay (reference value: 60.8 +/- 7.9 uM).

As a reminder, the kcat is the number of substrate molecules converted per active site and unit of time at saturation. The term Km denotes the concentration of substrate that gives half-maximal velocity.

The source made the active and inactive calls. No cut-off for these calls is given here.

With `CC(N)Cc1cc(N)cc(C(F)(F)F)c1` (stereo not given), the result in data set [1] was inactive. As for `CC(N)Cc1cc(O)cc(C(F)(F)F)c1` (stereo not given), the outcome in the data set listed under Homo sapiens [2], in the data set listed under Homo sapiens [3] and in the data set listed under Homo sapiens [4] was Active. The Activity in data set [1] is over 5 mM.

Regarding `CC(N)Cc1cccc(C(F)(F)F)c1` (stereo not given), the outcome in data set [1] was inactive.

Consider SODIUM ORTHOVANAD, for which the outcome in data set [5] was Active. Turning to `N=C(N)Nc1cccc(C(F)(F)F)c1`, in data set [1], the outcome was Active.

B1: Tyrosine-protein phosphatase non-receptor type 5 (Homo sapiens), P54829 (protein)
chain: MNYEGARSERENHAADDSEGGALDMCCSERLPGLPQPIVMEALDEAEGLQDSQREMPPPPPPSPPSDPAQKPPPRGAGSHSLTVRSSLCLFAASQFLLACGVLWFSGYGHIWSQNATNLVSSLLTLLKQLEPTAWLDSGTWGVPSLLLVFLSVGLVLVTTLVWHLLRTPPEPPTPLPPEDRRQSVSRQPSFTYSEWMEEKIEDDFLDLDPVPETPVFDCVMDIKPEADPTSLTVKSMGLQERRGSNVSLTLDMCTPGCNEEGFGYLMSPREESAREYLLSASRVLQAEELHEKALDPFLLQAEFFEIPMNFVDPKEYDIPGLVRKNRYKTILPNPHSRVCLTSPDPDDPLSSYINANYIRGYGGEEKVYIATQGPIVSTVADFWRMVWQEHTPIIVMITNIEEMNEKCTEYWPEEQVAYDGVEITVQKVIHTEDYRLRLISLKSGTEERGLKHYWFTSWPDQKTPDRAPPLLHLVREVEEAAQQEGPHCAPIIVHCSAGIGRTGCFIATSICCQQLRQEGVVDILKTTCQLRQDRGGMIQTCEQYQFVHHVMSLYEKQLSHQSPE
For B1, the kcat in data set [6] amounted to 0.042 s⁻¹. Also, the Michaelis-Menten constant (Km) in data set [7] is 65.4 µM.

The values above are taken from ChEMBL document CHEMBL4308845, “Allosteric Activation of Striatal-Enriched Protein Tyrosine Phosphatase (STEP, PTPN5) by a Fragment-like Molecule” (J Med Chem, 2019).
